Laboratory results: ChEMBL document CHEMBL4689842, “EUbOPEN Chemogenomics Library wave 1” (2021)
“And” between values parts separate entries of the source, which are not always exact repeats. Equal entries are not always repeated.

Tested on: U2OS
Assay: Multiplex assay against U2OS
Type: toxicity, cell-based
Conditions: human
Summary of the method: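 On a CQ1 microscope at 37°C and 5% CO2, live cells were imaged after compound addition. They had been stained at seeding with Hoechst33342, BioTracker Green Microtubule Cytoskeleton Dye, MitoTracker Red and Annexin V Alexa Fluor 680. CellPathfinder machine-learning gating assigned cells to Hoechst high-intensity objects or normal cells, normal cells to healthy, pyknosed or fragmented nuclei, and pyknosed cells to mitotic or apoptotic. Tubulin, mitochondrial-mass and membrane-permeability phenotypes are per cents of healthy-nucleus cells.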

[1] = 12 h, 1 µM, compound concentration 1 uM, replicate 1
[2] = 12 h, 1 µM, compound concentration 1 uM, replicate 2
[3] = 12 h, 10 µM, compound concentration 10 uM, replicate 1
[4] = 12 h, 10 µM, compound concentration 10 uM, replicate 2
[5] = 24 h, 1 µM, compound concentration 1 uM, replicate 1
[6] = 24 h, 1 µM, compound concentration 1 uM, replicate 2
[7] = 24 h, 10 µM, compound concentration 10 uM, replicate 1
[8] = 24 h, 10 µM, compound concentration 10 uM, replicate 2
[9] = 48 h, 1 µM, compound concentration 1 uM, replicate 1
[10] = 48 h, 1 µM, compound concentration 1 uM, replicate 2
[11] = 48 h, 10 µM, compound concentration 10 uM, replicate 1
[12] = 48 h, 10 µM, compound concentration 10 uM, replicate 2

O=C(NCCCC1CCCCC1)c1ccc(CNC(=O)c2cnn(-c3ccccc3)c2C(F)(F)F)cc1 [SR-321]
Population Apoptotic (%) [1]: 37% [middle of 4 runs]
Population Healthy Nuclei (%) [1]: 74% and 91%
Population Hoechst High Intensity Objects (%) [1]: 6% and 9% and 5%
Population Membrane Permeable-Phenotype (%) [1]: 9% and 7%
Population Mitotic Cells (%) [1]: 66% [middle of 4 runs]
Population Normal (%) [1]: 93% and 90% and 94%
Population Pyknosed Nuclei (%) [1]: 14% and 13% and 7%
Population Tubulin-Different-Phenotype (%) [1]: 15% and 16% and 35%
Total Cell Count [1]: 181 [middle of 4 runs]
Population Healthy Nuclei (%) [2]: 89% and 53% and 83% and 88%
Population Hoechst High Intensity Objects (%) [2]: 8% and 21% and 7%
Population Membrane Permeable-Phenotype (%) [2]: 14% and 0% and 12%
Population Normal (%) [2]: 91% and 78% and 92%
Population Pyknosed Nuclei (%) [2]: 5% and 6%
Population Tubulin-Different-Phenotype (%) [2]: 20% and 26%
Total Cell Count [2]: 89 [middle of 4 runs]
Population Apoptotic (%) [3]: 40% and 31% and 41%
Population Fragmented Nuclei (%) [3]: 9% [middle of 4 runs]
Population Healthy Nuclei (%) [3]: 71% and 80% and 75% and 86%
Population Hoechst High Intensity Objects (%) [3]: 2% and 4% and 6%
Population Mitochondria Different-Phenotype (%) [3]: 24% and 25% and 20%
Population Mitotic Cells (%) [3]: 60% and 68% and 58%
Population Normal (%) [3]: 97% and 95% and 93%
Population Pyknosed Nuclei (%) [3]: 14% [middle of 4 runs]
Population Tubulin-Different-Phenotype (%) [3]: 15% [middle of 4 runs]
Total Cell Count [3]: 197 [middle of 4 runs]
Population Healthy Nuclei (%) [4]: 66% and 69%
Population Membrane Permeable-Phenotype (%) [4]: 5% and 0% and 11%
Population Mitotic Cells (%) [4]: 80% and 50% and 81% and 88%
Population Normal (%) [4]: 73% and 94% and 91% and 92%
Total Cell Count [4]: 117 [middle of 4 runs]
Population Apoptotic (%) [5]: 40% and 45% and 15%
Population Fragmented Nuclei (%) [5]: 8% [middle of 4 runs]
Population Healthy Nuclei (%) [5]: 85% and 81% and 79% and 91%
Population Membrane Permeable-Phenotype (%) [5]: 8% and 5% and 10%
Population Mitotic Cells (%) [5]: 60% and 54% and 84%
Population Normal (%) [5]: 94% and 96% and 98%
Population Pyknosed Nuclei (%) [5]: 7% and 9% and 8%
Population Tubulin-Different-Phenotype (%) [5]: 19% [middle of 4 runs]
Total Cell Count [5]: 233 [middle of 4 runs]
Population Healthy Nuclei (%) [6]: 66% and 82% and 74% and 94%
Population Membrane Permeable-Phenotype (%) [6]: 4% and 3% and 0% and 7%
Population Mitochondria Different-Phenotype (%) [6]: 19% [middle of 4 runs]
Population Mitotic Cells (%) [6]: 100% and 40%
Population Normal (%) [6]: 85% and 95% and 89% and 97%
Population Tubulin-Different-Phenotype (%) [6]: 30% and 22%
Total Cell Count [6]: 88 [middle of 4 runs]
Population Apoptotic (%) [7]: 44% and 36% and 21%
Population Healthy Nuclei (%) [7]: 71% and 75% and 74% and 89%
Population Hoechst High Intensity Objects (%) [7]: 2% and 4%
Population Membrane Permeable-Phenotype (%) [7]: 5% [middle of 4 runs]
Population Mitochondria Different-Phenotype (%) [7]: 19% and 17%
Population Mitotic Cells (%) [7]: 55% and 63% and 78%
Population Normal (%) [7]: 97% and 95%
Population Pyknosed Nuclei (%) [7]: 15% and 16% and 6%
Population Tubulin-Different-Phenotype (%) [7]: 12% [middle of 4 runs]
Total Cell Count [7]: 232 [middle of 4 runs]
Population Healthy Nuclei (%) [8]: 67% and 65% and 86%
Population Mitotic Cells (%) [8]: 50% and 66% and 88%
Population Normal (%) [8]: 93% and 81% and 92% and 96%
Population Pyknosed Nuclei (%) [8]: 11% and 14%
Total Cell Count [8]: 124 [middle of 4 runs]
Population Apoptotic (%) [9]: 33% and 45% and 47%
Population Fragmented Nuclei (%) [9]: 5% and 9%
Population Healthy Nuclei (%) [9]: 88% and 86%
Population Hoechst High Intensity Objects (%) [9]: 1%
Population Membrane Permeable-Phenotype (%) [9]: 2%
Population Mitochondria Different-Phenotype (%) [9]: 11% and 8%
Population Mitotic Cells (%) [9]: 66% and 54% and 52%
Population Normal (%) [9]: 98%
Population Pyknosed Nuclei (%) [9]: 7%
Population Tubulin-Different-Phenotype (%) [9]: 23% and 19%
Total Cell Count [9]: 217 and 382 and 367
Population Fragmented Nuclei (%) [10]: 4% and 7% and 6%
Population Healthy Nuclei (%) [10]: 85% and 87%
Population Hoechst High Intensity Objects (%) [10]: 6% and 3% and 8%
Population Membrane Permeable-Phenotype (%) [10]: 6% and 5% and 4%
Population Mitochondria Different-Phenotype (%) [10]: 18% and 10% and 15%
Population Normal (%) [10]: 93% and 96% and 92%
Population Pyknosed Nuclei (%) [10]: 10% and 4% and 6%
Population Tubulin-Different-Phenotype (%) [10]: 42% and 18% and 27%
Total Cell Count [10]: 118 and 104 and 109
Population Apoptotic (%) [11]: 50% and 43% and 45%
Population Fragmented Nuclei (%) [11]: 9% and 10% and 8%
Population Healthy Nuclei (%) [11]: 72% and 74% and 78%
Population Hoechst High Intensity Objects (%) [11]: 3% and 2%
Population Membrane Permeable-Phenotype (%) [11]: 3% and 2%
Population Mitochondria Different-Phenotype (%) [11]: 16% and 11% and 7%
Population Mitotic Cells (%) [11]: 49% and 56% and 54%
Population Normal (%) [11]: 96% and 97%
Population Pyknosed Nuclei (%) [11]: 18% and 14% and 13%
Population Tubulin-Different-Phenotype (%) [11]: 10% and 4% and 12%
Total Cell Count [11]: 425 and 284 and 300
Population Apoptotic (%) [12]: 61% and 60% and 57%
Population Fragmented Nuclei (%) [12]: 18% and 16% and 20%
Population Healthy Nuclei (%) [12]: 61% and 77% and 62%
Population Membrane Permeable-Phenotype (%) [12]: 12% and 6% and 5%
Population Mitochondria Different-Phenotype (%) [12]: 24% and 22% and 17%
Population Mitotic Cells (%) [12]: 38% and 40% and 42%
Population Normal (%) [12]: 82% and 94% and 91%
Population Tubulin-Different-Phenotype (%) [12]: 16% and 15% and 17%
Total Cell Count [12]: 125 and 91 and 127

Cc1[nH]c(/C=C2\C(=O)Nc3ccc(S(=O)(=O)N(C)c4cccc(Cl)c4)cc32)c(C)c1C(=O)N1CCN(C)CC1
Population Apoptotic (%) [1]: 66%
Population Fragmented Nuclei (%) [1]: 13%
Population Mitochondria Different-Phenotype (%) [1]: 58%
Population Mitotic Cells (%) [1]: 33%
Population Pyknosed Nuclei (%) [1]: 9%
Population Tubulin-Different-Phenotype (%) [1]: 80%
Total Cell Count [1]: 305
Population Apoptotic (%) [2]: 100%
Population Fragmented Nuclei (%) [2]: 16%
Population Healthy Nuclei (%) [2]: 77%
Population Hoechst High Intensity Objects (%) [2]: 12%
Population Membrane Permeable-Phenotype (%) [2]: 12%
Population Mitochondria Different-Phenotype (%) [2]: 42%
Population Mitotic Cells (%) [2]: 0%
Population Normal (%) [2]: 87%
Population Pyknosed Nuclei (%) [2]: 6%
Population Tubulin-Different-Phenotype (%) [2]: 68%
Total Cell Count [2]: 90
Population Apoptotic (%) [3]: 60%
Population Fragmented Nuclei (%) [3]: 12%
Population Healthy Nuclei (%) [3]: 76%
Population Hoechst High Intensity Objects (%) [3]: 8%
Population Membrane Permeable-Phenotype (%) [3]: 24%
Population Mitochondria Different-Phenotype (%) [3]: 68%
Population Mitotic Cells (%) [3]: 40%
Population Normal (%) [3]: 91%
Population Pyknosed Nuclei (%) [3]: 11%
Total Cell Count [3]: 147
Population Apoptotic (%) [4]: 25%
Population Fragmented Nuclei (%) [4]: 10%
Population Healthy Nuclei (%) [4]: 74%
Population Hoechst High Intensity Objects (%) [4]: 12%
Population Membrane Permeable-Phenotype (%) [4]: 40%
Population Mitochondria Different-Phenotype (%) [4]: 97%
Population Mitotic Cells (%) [4]: 75%
Population Normal (%) [4]: 87%
Population Pyknosed Nuclei (%) [4]: 16%
Population Tubulin-Different-Phenotype (%) [4]: 100%
Total Cell Count [4]: 70
Population Apoptotic (%) [5]: 73%
Population Fragmented Nuclei (%) [5]: 11%
Population Healthy Nuclei (%) [5]: 77%
Population Hoechst High Intensity Objects (%) [5]: 9%
Population Membrane Permeable-Phenotype (%) [5]: 7%
Population Mitochondria Different-Phenotype (%) [5]: 51%
Population Mitotic Cells (%) [5]: 26%
Population Normal (%) [5]: 90%
Population Pyknosed Nuclei (%) [5]: 11%
Population Tubulin-Different-Phenotype (%) [5]: 61%
Total Cell Count [5]: 272
Population Apoptotic (%) [6]: 100%
Population Fragmented Nuclei (%) [6]: 18%
Population Healthy Nuclei (%) [6]: 72%
Population Hoechst High Intensity Objects (%) [6]: 8%
Population Membrane Permeable-Phenotype (%) [6]: 10%
Population Mitochondria Different-Phenotype (%) [6]: 40%
Population Mitotic Cells (%) [6]: 0%
Population Normal (%) [6]: 91%
Population Pyknosed Nuclei (%) [6]: 9%
Population Tubulin-Different-Phenotype (%) [6]: 55%
Total Cell Count [6]: 65
Population Apoptotic (%) [7]: 82%
Population Fragmented Nuclei (%) [7]: 13%
Population Healthy Nuclei (%) [7]: 68%
Population Hoechst High Intensity Objects (%) [7]: 8%
Population Membrane Permeable-Phenotype (%) [7]: 46%
Population Mitochondria Different-Phenotype (%) [7]: 88%
Population Mitotic Cells (%) [7]: 17%
Population Normal (%) [7]: 91%
Population Pyknosed Nuclei (%) [7]: 17%
Population Tubulin-Different-Phenotype (%) [7]: 100%
Total Cell Count [7]: 140
Population Apoptotic (%) [8]: 100%
Population Fragmented Nuclei (%) [8]: 17%
Population Healthy Nuclei (%) [8]: 73%
Population Membrane Permeable-Phenotype (%) [8]: 84%
Population Mitochondria Different-Phenotype (%) [8]: 100%
Population Mitotic Cells (%) [8]: 0%
Population Pyknosed Nuclei (%) [8]: 9%
Total Cell Count [8]: 71
Population Apoptotic (%) [9]: 80%
Population Fragmented Nuclei (%) [9]: 18%
Population Healthy Nuclei (%) [9]: 70%
Population Hoechst High Intensity Objects (%) [9]: 4%
Population Membrane Permeable-Phenotype (%) [9]: 10%
Population Mitochondria Different-Phenotype (%) [9]: 32%
Population Mitotic Cells (%) [9]: 19%
Population Normal (%) [9]: 95%
Population Pyknosed Nuclei (%) [9]: 11%
Population Tubulin-Different-Phenotype (%) [9]: 30%
Total Cell Count [9]: 261
Population Apoptotic (%) [10]: 25%
Population Fragmented Nuclei (%) [10]: 16%
Population Healthy Nuclei (%) [10]: 77%
Population Hoechst High Intensity Objects (%) [10]: 14%
Population Membrane Permeable-Phenotype (%) [10]: 21%
Population Mitochondria Different-Phenotype (%) [10]: 30%
Population Mitotic Cells (%) [10]: 75%
Population Normal (%) [10]: 85%
Population Pyknosed Nuclei (%) [10]: 5%
Population Tubulin-Different-Phenotype (%) [10]: 37%
Total Cell Count [10]: 62
Population Fragmented Nuclei (%) [11]: 24%
Population Healthy Nuclei (%) [11]: 50%
Population Hoechst High Intensity Objects (%) [11]: 7%
Population Membrane Permeable-Phenotype (%) [11]: 76%
Population Mitochondria Different-Phenotype (%) [11]: 91%
Population Normal (%) [11]: 92%
Population Pyknosed Nuclei (%) [11]: 24%
Total Cell Count [11]: 186
Population Apoptotic (%) [12]: 100%
Population Fragmented Nuclei (%) [12]: 14%
Population Healthy Nuclei (%) [12]: 72%
Population Hoechst High Intensity Objects (%) [12]: 15%
Population Membrane Permeable-Phenotype (%) [12]: 88%
Population Mitochondria Different-Phenotype (%) [12]: 100%
Population Mitotic Cells (%) [12]: 0%
Population Normal (%) [12]: 84%
Population Pyknosed Nuclei (%) [12]: 12%
Population Tubulin-Different-Phenotype (%) [12]: 100%
Total Cell Count [12]: 84
